From ChEMBL document CHEMBL1154150, “Synthesis and anticonvulsant activity of some new bishydrazones derived from 3,4-dipropyloxythiophene” (Eur J Med Chem, 2009) come the findings set out here.

Active and inactive are the calls of the source. The calls are words filed in the database; no cut-off is given here.

Data set [1] relates to Mus musculus. The data set is described as follows: Anticonvulsant activity in CF1 mouse assessed as protection against maximal electroshock-induced seizures at 300 mg/kg, ip after 0.5 hrs. The data set is classed as functional, organism-based. The arrangement: dose 300 mg/kg. The gist of the method: (§1)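 Male CF-1 albino mice (18–25 g), dosed i.p. at 30, 100 or 300 mg/kg in 0.5% methyl cellulose/water or PEG 200 (0.01 ml/g); tested at intervals after dosing; protection = abolition of hind limb tonic extensor component of MES seizure; scored as protected/tested.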
Background: In the maximal electroshock model the usual endpoint is tonic extension of the hind limbs.

Data set [2] relates to Mus musculus. Nature of the data set: Anticonvulsant activity in CF1 mouse assessed as protection against subcutaneous metrazole-induced seizures at 30 mg/kg, ip after 0.5 hrs. The data set is classed as functional, organism-based. Set-up: dose 30 mg/kg.
Data set [3] relates to Mus musculus. Nature of the data set: Neurotoxicity in CF1 mouse at 30 mg/kg, ip after 4 hrs by rotarod test. The data set is classed as toxicity, organism-based. Set-up: dose 30 mg/kg, route intraperitoneal. The note with it: in vivo. The method, boiled down: (§2)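 Rotorod neurotoxicity in male CF-1 mice (18–25 g) after i.p. compound in 0.5% methyl cellulose/water or PEG 200 at 30, 100 or 300 mg/kg; reported as number showing toxicity/number tested.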

In data set [4] the test system is Mus musculus. The data set is described as follows: Anticonvulsant activity in CF1 mouse assessed as protection against maximal electroshock-induced seizures at 300 mg/kg, ip after 4 hrs. The data set is classed as functional, organism-based. Set-up: dose 300 mg/kg. The method, boiled down: as §1
The test system of data set [5] is Mus musculus. The data set is described as follows: Neurotoxicity in CF1 mouse at 300 mg/kg, ip after 0.5 hrs by rotarod test. The data set is classed as toxicity, organism-based. Set-up: dose 300 mg/kg, route intraperitoneal. The note with it: in vivo. The gist of the method: as §2
(The rotarod test checks motor coordination on a turning rod.)

Data set [6] relates to Mus musculus. The data set is described as follows: Anticonvulsant activity in CF1 mouse assessed as protection against subcutaneous metrazole-induced seizures at 300 mg/kg, ip after 0.5 hrs. The data set is classed as functional, organism-based. The arrangement: dose 300 mg/kg.
Data set [7] deals with Mus musculus. Nature of the data set: Anticonvulsant activity in CF1 mouse assessed as protection against maximal electroshock-induced seizures at 30 mg/kg, ip after 0.5 hrs. The data set is classed as functional, organism-based. Set-up: dose 30 mg/kg. The gist of the method:
as §1

For data set [8], the system named is Mus musculus. Nature of the data set: Neurotoxicity in CF1 mouse at 100 mg/kg, ip after 0.5 hrs by rotarod test. The data set is classed as toxicity, organism-based. The note with it: in vivo. Set-up: dose 100 mg/kg, route intraperitoneal. The method, boiled down:
as §2

The test system of data set [9] is Mus musculus. The data set is described as follows: Neurotoxicity in CF1 mouse at 30 mg/kg, ip after 0.5 hrs by rotarod test. The data set is classed as toxicity, organism-based. The arrangement: dose 30 mg/kg, route intraperitoneal. The note with it: in vivo. The gist of the method:
as §2

Data set [10] concerns Mus musculus. The data set is described as follows: Anticonvulsant activity in CF1 mouse assessed as protection against subcutaneous metrazole-induced seizures at 300 mg/kg, ip after 4 hrs. The data set is classed as functional, organism-based. Set-up: dose 300 mg/kg.
Data set [11] concerns Mus musculus. Nature of the data set: Anticonvulsant activity in CF1 mouse assessed as protection against subcutaneous metrazole-induced seizures at 100 mg/kg, ip after 4 hrs. The data set is classed as functional, organism-based. The arrangement: dose 100 mg/kg.
For data set [12], the system named is Mus musculus. Nature of the data set: Neurotoxicity in CF1 mouse at 100 mg/kg, ip after 4 hrs by rotarod test. Set-up: dose 100 mg/kg, route intraperitoneal. The data set is classed as toxicity, organism-based. The note with it: in vivo. The method, boiled down:
as §2

Data set [13] deals with Mus musculus. The data set is described as follows: Anticonvulsant activity in CF1 mouse assessed as protection against maximal electroshock-induced seizures at 100 mg/kg, ip after 4 hrs. The data set is classed as functional, organism-based. Set-up: dose 100 mg/kg. The method, boiled down:
as §1

Data set [14] relates to Mus musculus. Nature of the data set: Anticonvulsant activity in CF1 mouse assessed as protection against maximal electroshock-induced seizures at 100 mg/kg, ip after 0.5 hrs. The data set is classed as functional, organism-based. The arrangement: dose 100 mg/kg. The method, boiled down:
as §1

In data set [15] the test system is Mus musculus. The data set is described as follows: Anticonvulsant activity in CF1 mouse assessed as protection against maximal electroshock-induced seizures at 30 mg/kg, ip after 4 hrs. The data set is classed as functional, organism-based. Set-up: dose 30 mg/kg. The gist of the method: as §1
In data set [16] the test system is Mus musculus. Nature of the data set: Anticonvulsant activity in CF1 mouse assessed as protection against subcutaneous metrazole-induced seizures at 30 mg/kg, ip after 4 hrs. The arrangement: dose 30 mg/kg. The data set is classed as functional, organism-based.
In data set [17] the test system is Mus musculus. The data set is described as follows: Neurotoxicity in CF1 mouse at 300 mg/kg, ip after 4 hrs by rotarod test. The data set is classed as toxicity, organism-based. The arrangement: dose 300 mg/kg, route intraperitoneal. The note with it: in vivo. The method, boiled down: as §2
Data set [18] concerns Mus musculus. Nature of the data set: Anticonvulsant activity in CF1 mouse assessed as protection against subcutaneous metrazole-induced seizures at 100 mg/kg, ip after 0.5 hrs. Set-up: dose 100 mg/kg. The data set is classed as functional, organism-based.

Take `CCCOc1c(C(=O)N/N=C\c2cccs2)sc(C(=O)N/N=C/c2cccs2)c1OCCC`: the result in the data set with Mus musculus [1], in the data set on Mus musculus [2], with Mus musculus [4], in the data set on Mus musculus [6], with Mus musculus [7] and in the data set on Mus musculus [10] was inactive. The result in the data set on Mus musculus [11], with Mus musculus [13], in the data set on Mus musculus [14], in the data set on Mus musculus [15] and in the data set with Mus musculus [16] was inactive. Moreover, the Activity result is given as “Non-toxic” with Mus musculus [3]; “Toxic” with Mus musculus [5]; “Toxic” in the data set with Mus musculus [8]; “Non-toxic” with Mus musculus [9]; “Non-toxic” in the data set with Mus musculus [12]; “Toxic” with Mus musculus [17].

Turning to `CCCOc1c(C(=O)N/N=C\c2ccc([N+](=O)[O-])o2)sc(C(=O)N/N=C/c2ccc([N+](=O)[O-])o2)c1OCCC`, the result with Mus musculus [1], in the data set on Mus musculus [2], in the data set on Mus musculus [4], in the data set on Mus musculus [6], with Mus musculus [7] and with Mus musculus [10] was inactive. The outcome with Mus musculus [11], with Mus musculus [13], with Mus musculus [14], with Mus musculus [15] and with Mus musculus [16] was inactive. Moreover, the Activity entry in the data set on Mus musculus [3] is “Non-toxic”; in the data set on Mus musculus [5], “Toxic”; with Mus musculus [8] it was “Toxic”; in the data set with Mus musculus [12], “Toxic”; in the data set on Mus musculus [17] it was “Toxic”.

Take `CCCOc1c(C(=O)NN=C2CCCC2)sc(C(=O)NN=C2CCCC2)c1OCCC`: the outcome in the data set on Mus musculus [1], in the data set on Mus musculus [2], in the data set with Mus musculus [6], with Mus musculus [7], in the data set with Mus musculus [10] and in the data set on Mus musculus [11] was inactive. Moreover, the outcome in the data set on Mus musculus [13], in the data set on Mus musculus [14], in the data set on Mus musculus [15], in the data set on Mus musculus [16] and with Mus musculus [18] was inactive. The Activity result with Mus musculus [3], with Mus musculus [5], in the data set with Mus musculus [8], in the data set on Mus musculus [9], in the data set with Mus musculus [12] and with Mus musculus [17] was “Non-toxic” in each case.

Take `CCCOc1c(C(=O)N/N=C(/c2ccccc2)c2ccncc2)sc(C(=O)N/N=C(\c2ccccc2)c2ccncc2)c1OCCC`: the outcome with Mus musculus [1], in the data set with Mus musculus [2], with Mus musculus [4], in the data set with Mus musculus [6], in the data set with Mus musculus [7] and in the data set on Mus musculus [10] was inactive. The outcome in the data set with Mus musculus [11], in the data set on Mus musculus [13], with Mus musculus [15] and in the data set with Mus musculus [18] was inactive. For the same compound, the Activity result in the data set on Mus musculus [3], with Mus musculus [5], in the data set on Mus musculus [8], with Mus musculus [9], in the data set on Mus musculus [12] and with Mus musculus [17] was “Non-toxic” each time.

Turning to `CCCC/C=N/NC(=O)c1sc(C(=O)N/N=C/CCCC)c(OCCC)c1OCCC`, the outcome with Mus musculus [1], in the data set on Mus musculus [2], with Mus musculus [4], with Mus musculus [6], in the data set on Mus musculus [7] and in the data set with Mus musculus [10] was inactive. The outcome with Mus musculus [11], in the data set with Mus musculus [13], in the data set with Mus musculus [14], with Mus musculus [15] and in the data set on Mus musculus [16] was inactive. The Activity entry in the data set on Mus musculus [3] was “Non-toxic”; with Mus musculus [5], “Toxic”; in the data set with Mus musculus [8], “Toxic”; in the data set with Mus musculus [9] it was “Non-toxic”; with Mus musculus [12] it was “Non-toxic”; in the data set with Mus musculus [17], “Non-toxic”.

Turning to `CCCOc1c(C(=O)N/N=C(\C)c2nccs2)sc(C(=O)N/N=C(\C)c2nccs2)c1OCCC`, the outcome in the data set on Mus musculus [1], with Mus musculus [2], in the data set on Mus musculus [4], in the data set on Mus musculus [6], in the data set on Mus musculus [7] and in the data set with Mus musculus [10] was inactive. The result in the data set with Mus musculus [11], in the data set with Mus musculus [13], in the data set on Mus musculus [15], with Mus musculus [16] and with Mus musculus [18] was inactive. Further, the Activity entry with Mus musculus [3], in the data set on Mus musculus [5], in the data set with Mus musculus [8], with Mus musculus [9], with Mus musculus [12] and with Mus musculus [17] was “Non-toxic” in each case.

Take `CCCOc1c(C(=O)N/N=C(\C)c2cc3ccccc3oc2=O)sc(C(=O)N/N=C(\C)c2cc3ccccc3oc2=O)c1OCCC`: the result in the data set on Mus musculus [1], in the data set on Mus musculus [2], with Mus musculus [6], in the data set on Mus musculus [7], in the data set with Mus musculus [10] and in the data set on Mus musculus [11] was inactive. Besides, the result in the data set on Mus musculus [13], with Mus musculus [14], in the data set on Mus musculus [15], with Mus musculus [16] and in the data set on Mus musculus [18] was inactive. Further, the Activity result is on record as “Non-toxic” with Mus musculus [3]; “Toxic” in the data set on Mus musculus [5]; “Toxic” in the data set on Mus musculus [8]; “Non-toxic” in the data set with Mus musculus [9]; “Non-toxic” in the data set with Mus musculus [12]; “Toxic” with Mus musculus [17].

Regarding `CCCOc1c(C(=O)N/N=C(\C)c2ccccc2)sc(C(=O)N/N=C(\C)c2ccccc2)c1OCCC`, the outcome in the data set with Mus musculus [1], with Mus musculus [2], with Mus musculus [6], with Mus musculus [7], in the data set with Mus musculus [10] and with Mus musculus [11] was inactive. Besides, the result in the data set with Mus musculus [13], in the data set with Mus musculus [14], with Mus musculus [15], with Mus musculus [16] and in the data set with Mus musculus [18] was inactive. Moreover, the Activity entry in the data set with Mus musculus [3], with Mus musculus [5], with Mus musculus [8], in the data set on Mus musculus [9], in the data set on Mus musculus [12] and with Mus musculus [17] was “Non-toxic” throughout.
